Data from ChEMBL document CHEMBL2069213, “Synthesis and evaluation of small libraries of triazolylmethoxy chalcones, flavanones and 2-aminopyrimidines as inhibitors of mycobacterial FAS-II and PknG” (Bioorg Med Chem, 2012).
Values after ≈ are worked out from the molar mass of the structure shown. Active and inactive are the calls of the source. No cut-off for these calls is given here.

Assays:
[1] = test system: Mycolicibacterium aurum; test: Inhibition of FAS2 in recombinant Mycobacterium aurum expressing hsp60 promoter in fusion Escherichia coli lacZ gene assessed as increase in beta-galactosidase activity at 50 uM incubated for 12 hrs by lacZ reporter gene assay
[2] = test system: Mycolicibacterium aurum; test: Growth inhibition of Mycobacterium aurum expressing Mycobacterium tuberculosis H37Rv kas operon in fusion Escherichia coli lacZ gene at 100 uM incubated for 12 hrs; assay type: functional; conditions: read-out: GI
[3] = test system: Mycolicibacterium aurum; test: Inhibition of FAS2 in recombinant Mycobacterium aurum expressing hsp60 promoter in fusion Escherichia coli lacZ gene assessed as increase in beta-galactosidase activity at 100 uM incubated for 12 hrs by lacZ reporter gene assay
[4] = Toxicity against macrophages incubated for 48 hrs by resazurin dye reduction assay; assay type: cell-based, Macrophage
Method in brief: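 Macrophages from subconfluent monolayers seeded ~1 × 10^6 cells/well in RPMI-1640; compounds 100 to 12.5 µM, 48 h at 37 °C, 5% CO2; resazurin added for 4 h, fluorescence 535/590 nm read against untreated wells as % viability; CC50 taken from viability-versus-concentration plot; triplicates.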

[5] = test system: Mycolicibacterium aurum; test: Inhibition of FAS2 in recombinant Mycobacterium aurum expressing Mycobacterium tuberculosis H37Rv kas operon in fusion Escherichia coli lacZ gene assessed as increase in beta-galactosidase activity at 100 uM incubated for 12 hrs by lacZ reporter gene assay
Method in brief: (§1)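 Cells washed, sonicated in PBS pH 7.2; equal Bradford-quantified protein incubated with ONPG (4 mg/ml) 30 min at 37 °C, stopped with Na2CO3, read at 410 nm. Triplicates, experiment repeated twice; isoniazid positive control.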

[6] = test system: Mycolicibacterium aurum; test: Growth inhibition of Mycobacterium aurum expressing Mycobacterium tuberculosis H37Rv kas operon in fusion Escherichia coli lacZ gene at 50 uM incubated for 12 hrs; assay type: functional; conditions: read-out: GI
[7] = test system: Mycolicibacterium aurum; test: Inhibition of FAS2 in recombinant Mycobacterium aurum expressing Mycobacterium tuberculosis H37Rv kas operon in fusion Escherichia coli lacZ gene assessed as increase in beta-galactosidase activity at 50 uM incubated for 12 hrs by lacZ reporter gene assay; method in brief: as §1
[8] = biological target: Serine/threonine-protein kinase PknG (Mycobacterium tuberculosis) (UniProt P9WI73); test: Inhibition of Mycobacterium tuberculosis recombinant PKnG expressed in Escherichia coli BL21 (DE3) cells using myelin basic protein substrate at 3.125 uM by luciferase activity based ADP-Glo-luminescent kinase assay
Sequence of Serine/threonine-protein kinase PknG (Mycobacterium tuberculosis) (P9WI73 whole entry): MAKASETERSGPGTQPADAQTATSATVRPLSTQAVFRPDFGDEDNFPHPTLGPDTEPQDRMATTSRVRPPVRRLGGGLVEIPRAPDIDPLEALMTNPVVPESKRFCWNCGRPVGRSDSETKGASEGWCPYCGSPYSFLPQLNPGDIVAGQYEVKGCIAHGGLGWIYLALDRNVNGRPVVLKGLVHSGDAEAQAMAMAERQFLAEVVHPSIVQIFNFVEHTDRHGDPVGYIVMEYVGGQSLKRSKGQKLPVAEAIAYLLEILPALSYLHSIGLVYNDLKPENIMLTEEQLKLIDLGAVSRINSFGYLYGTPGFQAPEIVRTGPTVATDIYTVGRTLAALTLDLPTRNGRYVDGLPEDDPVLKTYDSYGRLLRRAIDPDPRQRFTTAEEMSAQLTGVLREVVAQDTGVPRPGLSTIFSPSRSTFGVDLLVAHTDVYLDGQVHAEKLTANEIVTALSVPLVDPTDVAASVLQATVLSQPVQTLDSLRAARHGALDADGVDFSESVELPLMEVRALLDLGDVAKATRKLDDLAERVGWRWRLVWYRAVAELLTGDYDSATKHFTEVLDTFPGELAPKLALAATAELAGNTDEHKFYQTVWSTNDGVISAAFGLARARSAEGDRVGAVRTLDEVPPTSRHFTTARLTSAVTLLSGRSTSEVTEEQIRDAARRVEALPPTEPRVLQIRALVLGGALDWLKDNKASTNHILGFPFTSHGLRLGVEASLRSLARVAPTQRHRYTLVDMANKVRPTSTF
Method in brief: (§2)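 6-His-PknG from M. tuberculosis genomic DNA cloned into pTriEx4, expressed in E. coli with 0.8 mM IPTG 4 h at 37 °C, purified by Ni2+-NTA then size exclusion. Compounds dissolved in DMSO; assayed with myelin basic protein substrate; ADP formed measured by ADP-Glo luminescence; AX20017 positive control; dose-response series.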

[9] = biological target: Serine/threonine-protein kinase PknG (Mycobacterium tuberculosis) (UniProt P9WI73); test: Inhibition of Mycobacterium tuberculosis recombinant PKnG expressed in Escherichia coli BL21 (DE3) cells using myelin basic protein substrate at 50 uM by luciferase activity based ADP-Glo-luminescent kinase assay; method in brief: as §2
[10] = biological target: Serine/threonine-protein kinase PknG (Mycobacterium tuberculosis) (UniProt P9WI73); test: Inhibition of Mycobacterium tuberculosis recombinant PKnG expressed in Escherichia coli BL21 (DE3) cells using myelin basic protein substrate at 100 uM by luciferase activity based ADP-Glo-luminescent kinase assay; method in brief: as §2
[11] = biological target: Serine/threonine-protein kinase PknG (Mycobacterium tuberculosis) (UniProt P9WI73); test: Inhibition of Mycobacterium tuberculosis recombinant PKnG expressed in Escherichia coli BL21 (DE3) cells using myelin basic protein substrate at 25 uM by luciferase activity based ADP-Glo-luminescent kinase assay; method in brief: as §2
[12] = biological target: Serine/threonine-protein kinase PknG (Mycobacterium tuberculosis) (UniProt P9WI73); test: Inhibition of Mycobacterium tuberculosis recombinant PKnG expressed in Escherichia coli BL21 (DE3) cells using myelin basic protein substrate at 12.5 uM by luciferase activity based ADP-Glo-luminescent kinase assay; method in brief: as §2
[13] = test system: Mycobacterium tuberculosis; test: Growth inhibition of Mycobacterium tuberculosis H37Rv; assay type: functional
[14] = biological target: Serine/threonine-protein kinase PknG (Mycobacterium tuberculosis) (UniProt P9WI73); test: Inhibition of Mycobacterium tuberculosis recombinant PKnG expressed in Escherichia coli BL21 (DE3) cells using myelin basic protein substrate at 6.25 uM by luciferase activity based ADP-Glo-luminescent kinase assay; method in brief: as §2

CC(C)c1ccc(C2CC(=O)c3ccc(OCc4cn(Cc5ccccc5)nn4)cc3O2)cc1 (centres undefined)
inhibition [1]: inactive
inhibition of growth at 100 µM [2]: 79.3%
inhibition [3]: inactive
CC50 at 48 h [4]: 23.8 µM
inhibition [5]: Active
inhibition of growth at 50 µM [6]: 54.7%
inhibition [7]: Active

O=C(/C=C/c1c(F)cccc1Cl)c1ccc(OCc2cn(Cc3ccc(Br)cc3)nn2)cc1O
inhibition [1]: inactive
inhibition of growth at 100 µM [2]: 83%
inhibition [3]: inactive
CC50 at 48 h [4]: 65.8 µM
inhibition [5]: Active
inhibition of growth at 50 µM [6]: 53.1%
inhibition [7]: Active

CCCCCCn1cc(COc2ccc(-c3cc(-c4ccccc4)nc(N)n3)c(O)c2)nn1
inhibition [8]: 0%
inhibition [9]: 13%
inhibition [10]: 23%
inhibition [11]: 0%
inhibition [12]: 0%
MIC [13]: 50 µg/mL (≈ 112 µM)
inhibition [14]: 0%

CCCCCCn1cc(COc2ccc(C(=O)/C=C/c3c(F)cccc3Cl)c(O)c2)nn1
inhibition [1]: inactive
inhibition of growth at 100 µM [2]: 79.1%
inhibition [3]: inactive
CC50 at 48 h [4]: > 100 µM
inhibition [5]: Active
inhibition of growth at 50 µM [6]: 71.6%
inhibition [7]: Active

CCCCCCn1cc(COc2ccc3c(c2)OC(c2ccc(Br)cc2)CC3=O)nn1 (centres undefined)
inhibition [1]: inactive
inhibition of growth at 100 µM [2]: 75.1%
inhibition [3]: inactive
CC50 at 48 h [4]: 20.3 µM
inhibition [5]: Active
inhibition of growth at 50 µM [6]: 68.9%
inhibition [7]: Active

O=C(/C=C/c1ccccc1)c1ccc(OCc2cn(Cc3ccc(Br)cc3)nn2)cc1O
inhibition [1]: inactive
inhibition of growth at 100 µM [2]: 85.3%
inhibition [3]: inactive
CC50 at 48 h [4]: 71.7 µM
inhibition [5]: Active
inhibition of growth at 50 µM [6]: 53.8%
inhibition [7]: Active

CCCCCCn1cc(COc2ccc3c(c2)OC(c2ccc(OC)cc2)CC3=O)nn1 (centres undefined)
inhibition [1]: inactive
inhibition of growth at 100 µM [2]: 65.7%
inhibition [3]: inactive
CC50 at 48 h [4]: 57.5 µM
inhibition [5]: Active
inhibition of growth at 50 µM [6]: 55.9%
inhibition [7]: Active
